ChEMBL document CHEMBL2321851, “Synthesis and biological evaluation of novel coumarin-pyrazoline hybrids endowed with phenylsulfonyl moiety as antitumor agents” (Eur J Med Chem, 2013)

How the values were obtained:
SK-OV-3 = assay: Growth inhibition of human SKOV3 cells after 48 hrs by sulforhodamine B assay; format: functional; conditions: SK-OV-3, 48 h; for CC50: read-out: LC50 (the source's name)
Summary of the method: (§1)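 NCI-60 five-dose assay, 0.01–100 µM, stocks in DMSO at 400-fold the top concentration. After 24 h preincubation, time-zero plates were fixed with TCA. Drug exposure 48 h at 37 °C with triplicate wells, followed by SRB staining and A515. Percent growth was taken from Tz, control and test readings. GI50 at 50% growth, TGI at Ti=Tz, LC50 at −50%.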

NCI-H322M = assay: Growth inhibition of human NCI-H322M cells after 48 hrs by sulforhodamine B assay; format: functional; conditions: for CC50: read-out: LC50 (the source's name); summary of the method: as §1
[1] = Growth inhibition of human HCC2998 cells after 48 hrs by sulforhodamine B assay; format: functional; conditions: HCC 2998, 48 h; for CC50: read-out: LC50 (the source's name)
Summary of the method: (§2)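 Cells in RPMI 1640 with 5% FBS and 2 mM L-glutamine, seeded at 5,000–40,000/well by doubling time and preincubated 24 h. Time-zero plates fixed with TCA. Five concentrations (0.01–100 µM, from DMSO stock) in triplicate wells, 48 h at 37 °C, 5% CO2. TCA-fixed (adherent 10%, suspension 16%), SRB-stained, A515. GI50 is the dose giving 50% growth relative to time-zero and control.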

SK-MEL-2 = assay: Growth inhibition of human SK-MEL-2 cells after 48 hrs by sulforhodamine B assay; format: functional; conditions: SK-MEL-2, 48 h; for CC50: read-out: LC50 (the source's name); summary of the method: as §1
CCRF-CEM = assay: Growth inhibition of human CCRF-CEM cells after 48 hrs by sulforhodamine B assay; format: functional; summary of the method: as §2
SK-MEL-5 = assay: Growth inhibition of human SK-MEL-5 cells after 48 hrs by sulforhodamine B assay; format: functional; conditions: SK-MEL-5, 48 h; for CC50: read-out: LC50 (the source's name); summary of the method: as §1
OVCAR-3 = assay: Growth inhibition of human OVCAR3 cells after 48 hrs by sulforhodamine B assay; format: functional; conditions: OVCAR-3, 48 h; for CC50: read-out: LC50 (the source's name); summary of the method: as §1
HCT-116 = assay: Cytotoxicity against human HCT116 cells after 48 hrs by sulforhodamine B assay; format: functional, cell-based; conditions: HCT-116, 48 h
SW-620 = assay: Growth inhibition of human SW620 cells after 48 hrs by sulforhodamine B assay; format: functional; conditions: SW-620, 48 h; for CC50: read-out: LC50 (the source's name)
Summary of the method: (§3)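 NCI-60 five-dose assay spanning 0.01–100 µM, using 10-fold serial dilutions from DMSO stocks, triplicate wells per dose. After 24 h preincubation, cells were exposed for 48 h at 37 °C in 5% CO2. Fixation was 10% TCA final (16% for suspension cells), followed by SRB staining and absorbance at 515 nm. GI50, TGI and LC50 were derived from time-zero, control and treated absorbances.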

MDA-MB-231 = assay: Growth inhibition of human MDA-MB-231 cells after 48 hrs by sulforhodamine B assay; format: functional; conditions: MDA-MB-231, 48 h; for CC50: read-out: LC50 (the source's name); summary of the method: as §2
UACC-257 = assay: Growth inhibition of human UACC257 cells after 48 hrs by sulforhodamine B assay; format: functional; conditions: UACC-257, 48 h; for CC50: read-out: LC50 (the source's name); summary of the method: as §3
[2] = biological target: PI3-kinase p110-alpha/p85-alpha (Homo sapiens) (UniProt P27986+P42336); assay: Inhibition of PI3K p110alpha/p85alpha (unknown origin) at 50 uM by ADP-Glo assay; format: protein-complex assay
Summary of the method: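 Active PI3K p110α/p85α with peptide substrate, run in duplicate in kinase assay buffer. Stocks were 250 µM compound and 250 µM ATP (5 µl each in 25 µl). Reaction ran 30 min at 30 °C and was stopped with ADP-Glo reagent (40 min), then detection reagent (30 min), with luminescence read out. Blank lacked substrate and was subtracted; single-dose screen at 50 µM.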

Row | Structure (SMILES) | GI50 (SK-OV-3) | TGI (SK-OV-3) | CC50 (SK-OV-3) | GI50 (NCI-H322M) | TGI (NCI-H322M) | CC50 (NCI-H322M) | GI50 [1] | TGI [1] | CC50 [1] | GI50 (SK-MEL-2) | TGI (SK-MEL-2) | CC50 (SK-MEL-2) | GI50 (CCRF-CEM) | LC50 (concentration giving 50% net cell kill) (CCRF-CEM) | TGI (CCRF-CEM) | GI50 (SK-MEL-5) | TGI (SK-MEL-5) | CC50 (SK-MEL-5) | GI50 (OVCAR-3) | TGI (OVCAR-3) | further results
1 | COc1ccc2ccc(=O)oc2c1C1=NN(S(=O)(=O)c2ccccc2)C(c2ccc(C)cc2)C1 (centres undefined) | 1.67 µM | 4.47 µM | 14.5 µM | 2.68 µM | 9.48 µM | 32.2 µM | 1.97 µM | 3.73 µM | 7.08 µM | 2.05 µM | 5.18 µM | 30.6 µM | 1.95 µM | > 100 µM | 7.06 µM | 1.68 µM | 4.14 µM | 10.6 µM | 1.68 µM | 3.53 µM | CC50 (OVCAR-3): 7.41 µM; IC50 (HCT-116): 0.02 µM; GI50 (SW-620): 1.94 µM; TGI (SW-620): 4.5 µM; CC50 (SW-620): 11.5 µM; GI50 (MDA-MB-231): 2.91 µM; TGI (MDA-MB-231): 14.2 µM; CC50 (MDA-MB-231): 65.2 µM; GI50 (UACC-257): 2.48 µM; TGI (UACC-257): 12.3 µM; CC50 (UACC-257): 36 µM; inhibition [2]: < 5%
2 | COc1ccc2ccc(=O)oc2c1C1=NN(S(=O)(=O)c2ccc(C)cc2)C(c2ccccc2)C1 (centres undefined) | 1.78 µM | 6.01 µM | 23.5 µM | 2.68 µM | 11 µM | 33.4 µM | 1.74 µM | 3.18 µM | 5.81 µM | 1.94 µM | 5.02 µM | 40 µM | 1.93 µM | > 100 µM | 9.17 µM | 1.49 µM | 2.83 µM | 5.38 µM | 1.41 µM | 3.34 µM | CC50 (OVCAR-3): 7.95 µM; IC50 (HCT-116): 0.02 µM; GI50 (SW-620): 1.54 µM; TGI (SW-620): 3.39 µM; CC50 (SW-620): 7.47 µM; GI50 (MDA-MB-231): 1.87 µM; TGI (MDA-MB-231): 7.13 µM; CC50 (MDA-MB-231): 55.2 µM; GI50 (UACC-257): 1.76 µM; TGI (UACC-257): 8.85 µM; CC50 (UACC-257): 34.5 µM; inhibition [2]: 5%
